Assay results: publication PMC3563241 (Nuclear medicine and biology, 2012)
“And” between values parts separate entries of the source, which are not always exact repeats. Equal values may be shown once.

Legend:
integrin α4β1 (VLA-4) = integrin α4β1 (VLA-4) (Mus musculus, UniProt P09055+Q00651); experiment: Saturation binding assay in B16F10 melanoma cells; conditions: 4 °C, 2 h, 0.1–80 nM
Method in brief: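 Binding medium was HBSS with 0.1% BSA and 1 mM Mn²⁺. Nonspecific binding was measured with 12 μg unlabelled ligand. After 2 h on ice, cells were rinsed, lysed in 0.5% SDS and gamma-counted. Counts were normalised to BCA protein, n=3 per point.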

[1] = test system: B16F10 tumor-bearing mice; experiment: Small animal PET/CT imaging of B16F10 tumor-bearing mice; type: in vivo, C57BL/6 mice; conditions: 2 h post-injection
Method in brief: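 Mice bearing B16F10 tumours received the ⁶⁴Cu-labelled conjugate by tail vein, 100 μCi (667 ng); half of the doses were premixed with 100 μg unlabelled ligand. PET/CT was done at 2 and 24 h under 1–2% isoflurane, with 15 or 30 min static scans and MAP reconstruction. CT-guided ROIs gave maximum SUV (nCi/mL × weight/injected dose), and tumour:background ratios were taken from MIP images (n = 2).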

[2] = test system: B16F10 tumor-bearing mice; experiment: Biodistribution studies in B16F10 tumor-bearing mice; type: in vivo, C57BL/6 mice; conditions: 2 h, co-administered with excess cold LLP2A (50 μg)
Method in brief: (§1)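 Subcutaneous B16F10 tumours (1 × 10⁷ cells in PBS:Matrigel 1:1) grown 14–21 d in 7-wk-old C57BL/6 mice. Mice (n = 5/group) were given the ⁶⁴Cu-labelled conjugate i.v., 14 μCi (14 ng; 1000 μCi/μg); the blocking group's dose was premixed with 50 μg unlabelled ligand. Animals were killed at 2 h, and tissues and tumour were weighed and gamma-counted. %ID/g was decay-corrected against an injected-dose standard; mean±SD.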

[3] = as above; type: in vivo, C57BL/6 mice; conditions: C57BL/6, mouse, iv, total radioactivity; for tissue uptake at 2 h: 14 μCi (14 ng); for tissue to tissue ratio at 2 h: 14 ng
Method in brief: as §1

[4] = test system: B16F10 tumor-bearing mice; conditions: 2 h post-injection, 5 μCi (12.5 ng); previously published data; cited from earlier work

Chain of integrin α4β1 (VLA-4) (Q00651 41-1039): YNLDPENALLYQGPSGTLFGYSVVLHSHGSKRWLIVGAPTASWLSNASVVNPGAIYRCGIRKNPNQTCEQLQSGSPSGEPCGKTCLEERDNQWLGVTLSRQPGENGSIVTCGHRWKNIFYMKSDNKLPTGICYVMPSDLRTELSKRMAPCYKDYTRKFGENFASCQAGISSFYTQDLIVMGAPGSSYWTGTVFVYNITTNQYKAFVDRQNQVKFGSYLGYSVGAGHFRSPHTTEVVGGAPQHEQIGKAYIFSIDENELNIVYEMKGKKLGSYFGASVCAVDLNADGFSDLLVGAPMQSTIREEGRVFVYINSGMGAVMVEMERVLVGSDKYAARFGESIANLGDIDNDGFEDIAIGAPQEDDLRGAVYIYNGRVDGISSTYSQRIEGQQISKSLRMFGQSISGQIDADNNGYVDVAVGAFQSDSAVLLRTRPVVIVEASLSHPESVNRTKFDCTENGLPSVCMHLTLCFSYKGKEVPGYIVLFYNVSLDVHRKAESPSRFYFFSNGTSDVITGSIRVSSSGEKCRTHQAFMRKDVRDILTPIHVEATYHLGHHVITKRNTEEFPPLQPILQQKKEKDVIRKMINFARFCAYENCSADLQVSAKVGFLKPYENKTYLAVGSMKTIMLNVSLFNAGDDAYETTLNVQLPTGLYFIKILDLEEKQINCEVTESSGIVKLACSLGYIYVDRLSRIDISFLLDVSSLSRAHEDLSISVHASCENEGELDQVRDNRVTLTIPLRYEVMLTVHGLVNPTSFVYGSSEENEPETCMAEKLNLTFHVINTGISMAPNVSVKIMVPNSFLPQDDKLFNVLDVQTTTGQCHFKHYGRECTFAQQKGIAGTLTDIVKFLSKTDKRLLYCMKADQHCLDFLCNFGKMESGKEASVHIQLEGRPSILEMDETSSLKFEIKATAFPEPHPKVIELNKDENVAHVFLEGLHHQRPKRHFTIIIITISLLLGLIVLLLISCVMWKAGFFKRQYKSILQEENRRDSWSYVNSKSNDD
Chain of integrin α4β1 (VLA-4) (P09055 21-798): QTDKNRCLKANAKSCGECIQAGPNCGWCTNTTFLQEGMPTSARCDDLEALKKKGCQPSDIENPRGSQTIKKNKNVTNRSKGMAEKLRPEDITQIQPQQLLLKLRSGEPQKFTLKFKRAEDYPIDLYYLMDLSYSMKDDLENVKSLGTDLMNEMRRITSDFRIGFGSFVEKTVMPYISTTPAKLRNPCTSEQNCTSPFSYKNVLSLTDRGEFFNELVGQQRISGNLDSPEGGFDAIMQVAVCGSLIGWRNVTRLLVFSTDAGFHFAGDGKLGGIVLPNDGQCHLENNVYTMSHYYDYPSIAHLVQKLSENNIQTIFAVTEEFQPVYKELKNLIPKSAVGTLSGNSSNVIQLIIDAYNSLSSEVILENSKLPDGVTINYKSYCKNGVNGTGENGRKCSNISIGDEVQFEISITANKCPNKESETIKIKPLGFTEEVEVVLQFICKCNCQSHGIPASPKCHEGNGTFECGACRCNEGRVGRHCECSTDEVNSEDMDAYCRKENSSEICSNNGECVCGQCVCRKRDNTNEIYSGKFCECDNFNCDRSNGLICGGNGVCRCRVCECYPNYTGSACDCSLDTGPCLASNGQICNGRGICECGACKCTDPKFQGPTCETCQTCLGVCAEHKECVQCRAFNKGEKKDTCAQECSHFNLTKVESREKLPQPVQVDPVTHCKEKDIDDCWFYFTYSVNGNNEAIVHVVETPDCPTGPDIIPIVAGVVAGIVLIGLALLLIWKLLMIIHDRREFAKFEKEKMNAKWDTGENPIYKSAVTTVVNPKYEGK

For `Cc1ccccc1NC(=O)Nc1ccc(CC(=O)N[C@@H](CCCCNC(=O)/C=C/c2cccnc2)C(=O)N[C@@H](CCCC(=O)O)C(=O)NC2(C(=O)NCCOCCOCCNC(=O)CCC(=O)NCCOCCOCCNC(=O)CCC(=O)N[C@@H](CCCCNC(=O)CN3CCCN4CCN(CCCN(CP(=O)(O)O)CC4)CC3)C(N)=O)CCCCC2)cc1` [^64Cu-CB-TE1A1P-LLP2A, metal not drawn], the “receptor concentration (Bmax)” value (integrin α4β1 (VLA-4)) was 471 fmol/mg and 471 ± 14 fmol/mg, the “Fold higher tumor to background ratio than ^64Cu-CB-TE2A-LLP2A” value [1] was “more than 2 fold” and the “Radiotracer uptake in tumor, spleen and bone in the presence of blocking agent” value [2] was “significantly reduced”. It also gave a tissue uptake at 2 h ([3]; bone) of 6.2 ± 1.7 %ID/g, a tissue uptake at 2 h ([3]; kidney) of 3.2 ± 0.4 %ID/g and a tissue uptake at 2 h ([3]; liver) of 2.3 ± 0.3 %ID/g. The tissue uptake at 2 h ([3]; marrow) was 32.6 ± 19 %ID/g, the tissue uptake at 2 h ([3]; spleen) was 17.9 ± 2.3 %ID/g and the tissue to tissue ratio at 2 h ([3]; tumor / blood) was 19.5 ± 3. It also gave a tissue to tissue ratio at 2 h ([3]; tumor / muscle) of 13 ± 1.4 and a tissue uptake at 2 h ([3]; tumor) of 11.4 ± 2.3 %ID/g.

In the case of `Cc1ccccc1NC(=O)Nc1ccc(CC(=O)N[C@@H](CCCCNC(=O)/C=C/c2cccnc2)C(=O)N[C@@H](CCCC(=O)O)C(=O)NC2(C(=O)NCCOCCOCCNC(=O)CCC(=O)NCCOCCOCCNC(=O)CCC(=O)N[C@@H](CCCCNC(=O)CN3CCCN4CCN(CCCN(CC(=O)O)CC4)CC3)C(N)=O)CCCCC2)cc1` [^64Cu-CB-TE2A-LLP2A, metal not drawn, reference compound], the “receptor concentration (Bmax)” value (integrin α4β1 (VLA-4)) is given as 304 fmol/mg and 304 ± 18 fmol/mg, the “Tumor to blood ratio” value [4] is given as 4.2 ± 1.4 and the “Tumor to muscle ratio” value [4] is given as 5.5 ± 0.9.
